Measured values published in ChEMBL document CHEMBL1131485, “Novel potent and selective central 5-HT3 receptor ligands provided with different intrinsic efficacy. 1. Mapping the central 5-HT3 receptor binding site by arylpiperazine derivatives” (J Med Chem, 1998).

Key:
[1] = molecular target: T1, Serotonin 3 (5-HT3) receptor (Rattus norvegicus, UniProt P35563+Q9JJ16); assay: Binding affinity at 5-hydroxytryptamine 3 receptor in rat cortical membrane by [3H]graniestron displacement.; format: cell membranes
T1 sequence (P35563 whole entry): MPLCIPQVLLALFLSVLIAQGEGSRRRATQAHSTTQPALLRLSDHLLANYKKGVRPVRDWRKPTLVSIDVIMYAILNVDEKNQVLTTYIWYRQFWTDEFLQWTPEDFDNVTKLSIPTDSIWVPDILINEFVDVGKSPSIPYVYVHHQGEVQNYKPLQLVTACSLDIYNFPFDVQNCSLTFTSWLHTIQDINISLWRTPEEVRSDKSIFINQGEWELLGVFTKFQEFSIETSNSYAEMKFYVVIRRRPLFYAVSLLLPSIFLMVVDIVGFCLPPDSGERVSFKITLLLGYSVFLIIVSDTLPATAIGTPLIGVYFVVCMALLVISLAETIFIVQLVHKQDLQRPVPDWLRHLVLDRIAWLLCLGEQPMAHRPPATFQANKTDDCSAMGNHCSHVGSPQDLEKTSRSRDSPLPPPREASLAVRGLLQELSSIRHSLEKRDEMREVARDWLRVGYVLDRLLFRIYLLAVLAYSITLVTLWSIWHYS
T1 sequence (Q9JJ16 whole entry): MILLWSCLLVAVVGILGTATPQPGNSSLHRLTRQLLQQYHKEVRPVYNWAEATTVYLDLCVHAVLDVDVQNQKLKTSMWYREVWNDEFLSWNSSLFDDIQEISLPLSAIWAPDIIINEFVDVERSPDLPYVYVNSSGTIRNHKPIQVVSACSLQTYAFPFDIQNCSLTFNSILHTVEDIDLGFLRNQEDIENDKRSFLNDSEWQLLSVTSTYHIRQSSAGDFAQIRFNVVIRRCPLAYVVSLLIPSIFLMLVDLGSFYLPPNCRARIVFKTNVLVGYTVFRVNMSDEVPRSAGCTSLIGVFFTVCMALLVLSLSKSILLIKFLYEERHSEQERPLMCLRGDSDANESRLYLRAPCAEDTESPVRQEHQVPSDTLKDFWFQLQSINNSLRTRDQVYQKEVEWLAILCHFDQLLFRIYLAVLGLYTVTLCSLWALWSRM
Method in brief: (§1)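 Cortex and hippocampus of male Wistar rats homogenized in 50 mM Hepes pH 7.4 and assayed in 50 mM Hepes HCl pH 7.4. Filtered on GF/B presoaked in 0.1% polyethylenimine. Ki by Cheng-Prusoff from IC50. Mean ± SEM of three.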

[2] = molecular target: T1, Serotonin 3 (5-HT3) receptor; assay: Ability to displace [3H]granisetron specifically bound to 5-hydroxytryptamine 3 receptor in rat cortical membrane; format: cell membranes; method in brief: as §1
[3] = molecular target: T2, 5-hydroxytryptamine receptor 1A (Rattus norvegicus, UniProt P19327); assay: Ability to displace [3H]- -OH-DPAT bound to 5-hydroxytryptamine 1A receptor in rat hippocampus; format: tissue-based
T2 sequence (P19327 whole entry): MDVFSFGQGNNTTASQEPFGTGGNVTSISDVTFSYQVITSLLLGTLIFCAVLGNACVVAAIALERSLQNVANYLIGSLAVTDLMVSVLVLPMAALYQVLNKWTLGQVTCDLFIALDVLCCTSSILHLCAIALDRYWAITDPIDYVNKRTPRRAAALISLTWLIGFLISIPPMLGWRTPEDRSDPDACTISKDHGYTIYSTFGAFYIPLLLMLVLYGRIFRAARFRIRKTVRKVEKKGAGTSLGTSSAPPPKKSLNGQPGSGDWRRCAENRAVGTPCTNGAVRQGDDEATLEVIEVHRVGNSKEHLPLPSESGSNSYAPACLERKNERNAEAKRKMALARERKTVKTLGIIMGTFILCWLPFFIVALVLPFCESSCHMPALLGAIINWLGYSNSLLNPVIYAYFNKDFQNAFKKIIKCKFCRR
Method in brief: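 Male Wistar rat hippocampal membranes in 50 mM Tris HCl pH 7.4. Stopped by GF/B filtration, counted by scintillation. IC50 from competition curves, converted to Ki by Cheng-Prusoff. Mean ± SEM of three determinations.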

[4] = molecular target: 5-hydroxytryptamine receptor 1B (Rattus norvegicus, UniProt P28564); assay: Ability to displace [3H]5-HT bound to 5-hydroxytryptamine 1B receptor in rat striatum; format: tissue-based
Method in brief: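 Striatal membranes from male Wistar rats in 50 mM Tris HCl pH 7.7 with 10 μM pargyline, 4 mM CaCl2 and 0.1% ascorbic acid. Filtration and scintillation counting. Ki from IC50 via Cheng-Prusoff. Mean ± SEM, n=3.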

[5] = molecular target: 5-hydroxytryptamine receptor 2A (Rattus norvegicus, UniProt P14842); assay: Ability to displace [3H]ketanserin bound to 5-hydroxytryptamine 2A receptor in rat pre-frontal cortex; format: tissue-based
Method in brief: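 Rat prefrontal cortex membranes (male Wistar) in 50 mM Tris HCl pH 7.7. […] Nonspecific binding with 3 μM ketanserin. Filtered and counted by scintillation. IC50 converted to Ki via Cheng-Prusoff. Mean ± SEM of three determinations.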

[6] = molecular target: T3, 5-hydroxytryptamine receptor 2C (Rattus norvegicus, UniProt P08909); assay: Ability to displace [3H]mesulergine bound to 5-hydroxytryptamine 2C receptor in rat cortex; format: tissue-based
T3 sequence (P08909 whole entry): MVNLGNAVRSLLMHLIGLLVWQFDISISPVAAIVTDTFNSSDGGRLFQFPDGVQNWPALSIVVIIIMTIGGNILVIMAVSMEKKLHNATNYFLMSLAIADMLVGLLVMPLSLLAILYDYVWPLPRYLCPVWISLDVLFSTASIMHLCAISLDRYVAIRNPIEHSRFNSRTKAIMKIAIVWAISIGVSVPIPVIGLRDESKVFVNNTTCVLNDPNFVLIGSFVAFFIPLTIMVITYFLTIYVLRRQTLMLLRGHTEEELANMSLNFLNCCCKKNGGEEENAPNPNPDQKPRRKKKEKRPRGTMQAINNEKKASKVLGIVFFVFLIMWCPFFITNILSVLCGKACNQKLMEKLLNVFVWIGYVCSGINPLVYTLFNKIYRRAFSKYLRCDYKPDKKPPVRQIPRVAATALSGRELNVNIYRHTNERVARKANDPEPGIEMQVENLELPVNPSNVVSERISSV
Method in brief: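 Cortical membranes from male Wistar rats in 50 mM Tris HCl pH 7.7 with 10 μM pargyline, 4 mM CaCl2 and 0.1% ascorbic acid. Nonspecific binding with 1 μM mianserine. Filtration assay. Ki from IC50 via Cheng-Prusoff. Mean ± SEM, n=3.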

[7] = molecular target: Sodium-dependent serotonin transporter (Rattus norvegicus, UniProt P31652); assay: Ability to displace [3H]paroxetine bound to Serotonin transporter receptor in rat forebrain
Method in brief: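 Rat forebrain membranes (male Wistar), stored at -80 °C, in 50 mM Tris HCl pH 7.4. Nonspecific binding with 1 μM 6-nitroquipazine. Filtered on GF/B presoaked in 0.5% polyethylenimine. Ki from IC50 via Cheng-Prusoff. Mean ± SEM of three.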

5-hydroxytryptamine receptor 1B, sequence (P28564 whole entry): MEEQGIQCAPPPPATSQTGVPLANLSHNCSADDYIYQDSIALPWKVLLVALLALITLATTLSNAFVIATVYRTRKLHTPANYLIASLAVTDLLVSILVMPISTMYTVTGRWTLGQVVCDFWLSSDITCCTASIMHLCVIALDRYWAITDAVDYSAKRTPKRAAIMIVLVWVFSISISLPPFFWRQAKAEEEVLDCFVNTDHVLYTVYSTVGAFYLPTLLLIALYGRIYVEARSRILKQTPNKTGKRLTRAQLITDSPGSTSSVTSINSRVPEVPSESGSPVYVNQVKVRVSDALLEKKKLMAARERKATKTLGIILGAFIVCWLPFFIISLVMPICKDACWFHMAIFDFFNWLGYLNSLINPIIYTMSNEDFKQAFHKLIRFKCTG
Sodium-dependent serotonin transporter, sequence (P31652 whole entry): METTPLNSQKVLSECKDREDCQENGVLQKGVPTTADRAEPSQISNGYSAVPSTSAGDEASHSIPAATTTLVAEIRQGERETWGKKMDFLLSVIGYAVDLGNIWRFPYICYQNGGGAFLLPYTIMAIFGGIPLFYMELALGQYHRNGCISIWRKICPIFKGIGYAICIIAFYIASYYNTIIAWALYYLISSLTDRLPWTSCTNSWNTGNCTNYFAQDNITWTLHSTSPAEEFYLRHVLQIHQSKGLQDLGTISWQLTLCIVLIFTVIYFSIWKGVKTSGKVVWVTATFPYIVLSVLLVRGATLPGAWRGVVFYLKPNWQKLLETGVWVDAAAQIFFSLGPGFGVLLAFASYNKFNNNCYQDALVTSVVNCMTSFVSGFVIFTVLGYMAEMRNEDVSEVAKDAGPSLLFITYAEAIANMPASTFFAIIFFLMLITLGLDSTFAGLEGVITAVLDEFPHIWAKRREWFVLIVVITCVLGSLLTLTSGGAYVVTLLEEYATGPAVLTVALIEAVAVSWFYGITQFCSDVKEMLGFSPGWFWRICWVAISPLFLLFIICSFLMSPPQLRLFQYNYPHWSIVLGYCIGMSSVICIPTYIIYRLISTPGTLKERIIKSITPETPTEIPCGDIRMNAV
5-hydroxytryptamine receptor 2A, sequence (P14842 whole entry): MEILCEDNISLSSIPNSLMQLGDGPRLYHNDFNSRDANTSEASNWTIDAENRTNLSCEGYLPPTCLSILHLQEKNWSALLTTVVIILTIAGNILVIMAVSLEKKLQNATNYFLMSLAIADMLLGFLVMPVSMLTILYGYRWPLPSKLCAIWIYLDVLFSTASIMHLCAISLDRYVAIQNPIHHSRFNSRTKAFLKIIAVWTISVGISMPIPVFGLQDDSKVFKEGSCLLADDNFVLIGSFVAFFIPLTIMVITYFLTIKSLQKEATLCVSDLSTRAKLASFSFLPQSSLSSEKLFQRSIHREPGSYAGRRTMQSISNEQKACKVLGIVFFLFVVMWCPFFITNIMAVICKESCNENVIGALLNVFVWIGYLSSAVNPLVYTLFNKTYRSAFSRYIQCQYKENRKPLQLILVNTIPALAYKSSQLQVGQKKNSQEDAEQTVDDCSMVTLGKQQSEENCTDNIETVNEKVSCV

Structure (SMILES) | Ki [2] | Ki [1] | also measured
CN1CCN(c2cccc(C34C[C@H]5C[C@@H](C3)C[C@@H](C4)C5)n2)CC1 | > 550 nM |  | Log Ki [1]: < -6.26
c1ccc(CN2CCN(c3nc4ccccc4c4c3CCCC4)CC2)cc1 | 11 nM |  | 
CN1CCN(c2ccc3c(n2)C2CCCCC2CC3)CC1 (stereo not given) | 660 nM | 661 nM | 
CN1CCN(c2nc3c(c4c2CCCC4)CCCC3)CC1 | 110 nM | 110 nM | 
C[N+]1(C)CCN(c2nc3ccccc3c3c2CCCC3)CC1 | 13 nM |  | 
CCN1CCN(c2nc3ccccc3c3c2CCCC3)CC1 | 1.9 nM |  | 
CN1CCN(c2ccc3c(n2)CCc2ccccc2-3)CC1 | 830 nM | 832 nM | 
c1ccc2c3c(c(N4CCOCC4)nc2c1)CCCC3 | > 17000 nM |  | 
CN1CCN(c2ccc3c(n2)-c2ccccc2CCC3)CC1 | > 550 nM |  | Log Ki [1]: < -6.26
CN1CCN(c2nc3ccccc3c3c2CC2CCC3C2)CC1 (stereo not given) | 0.83 nM | 0.832 nM | Ki [3]: 2400 nM; Ki [4]: 2300 nM; Ki [5]: 3700 nM; Ki [6]: 2800 nM; Ki [7]: 24000 nM
CN1CCN(c2ccc3ccccc3n2)CC1 | 3 nM | 3.02 nM | 
CN1CCN(c2ccc3ccc4ccccc4c3n2)CC1 | 200 nM | 200 nM | 
CN1CCN(c2ccc3c(n2)-c2ccccc2CC3)CC1 | 200 nM | 200 nM | 
CN1CCN(c2ccc3c(n2)-c2ccccc2C3)CC1 | 14 nM | 14.1 nM | Ki [3]: 5700 nM; Ki [4]: 3800 nM; Ki [5]: 2600 nM; Ki [6]: 16000 nM; Ki [7]: 59 nM
CN1CCCN(c2nc3ccccc3c3c2CCCC3)CC1 | 4.8 nM |  | 
CN1CCN(c2nc3ccccc3c3ccccc23)CC1 | 1.9 nM | 1.91 nM | 
CN1CCN(c2nc3ccccc3c3c2CCCC3)CC1 | 0.23 nM | 0.229 nM | Ki [3]: 2800 nM; Ki [4]: > 4000 nM; Ki [5]: 3000 nM; Ki [6]: 4400 nM; Ki [7]: 12000 nM
c1ccc2c3c(c(N4CCNCC4)nc2c1)CCCC3 | 1.7 nM |  | 
O=[N+]([O-])c1ccc2nc(N3CCNCC3)ccc2c1 [6-NITROQUIPAZINE] | 58 nM |  | Ki [7]: 0.12 nM
CCCN(CCC)C1CCc2cccc(O)c2C1 (stereo not given) [8-OH-DPAT] | 1.2 nM |  | 
c1ccc2nc(N3CCNCC3)ccc2c1 [QUIPAZINE] |  |  | Ki [4]: 310 nM; Ki [6]: 190 nM
